Experimental data gathered from unrelated publications.
Protocols differ between the studies behind these lines.
SLC22A6: Solute carrier family 22 member 6 (SLC22A6, Homo sapiens, UniProt Q4U2R8)
PRMT3: Protein arginine N-methyltransferase 3 (PRMT3, Homo sapiens, UniProt O60678)
MAOA: Amine oxidase [flavin-containing] A (MAOA, Homo sapiens, UniProt P21397)
NTRK1: High affinity nerve growth factor receptor (NTRK1, Homo sapiens, UniProt P04629)

Structure (SMILES) | target | test | setting | IC50 [µM]
Nc1ncnc2c1ncn2[C@@H]1O[C@H](COP(=O)(O)OP(=O)(O)O)[C@@H](O)[C@H]1O | Nucleotide-binding oligomerization domain-containing protein 1 (NOD1, Homo sapiens, UniProt Q9Y239) | ligand displacement, FP |  | 0.19
NC(=O)c1cnc2[nH]ccc2c1N[C@@H]1[C@@H]2CC3C[C@H]1C[C@@](O)(C3)C2 | SLC22A6 | transporter uptake, inhibitor, radiometric | 2 min | > 100
CCS(=O)(=O)N1CC(CC#N)(n2cc(-c3ncnc4[nH]ccc34)cn2)C1 | SLC22A6 | transporter uptake, inhibitor |  | > 100
CCCCN1/C(=C/C=C/c2sc3ccc(Br)cc3[n+]2CCCC)Sc2ccc(Br)cc21 | PRMT3 | enzyme activity, inhibitor, radiometric |  | 3.17
C[C@@H]1C[C@H]2O[C@@H]2CC/C=C/C(=O)Cc2cc(O)cc(O)c2C(=O)O1 | Mitogen-activated protein kinase kinase kinase 7 (MAP3K7, Homo sapiens, UniProt O43318) | enzyme activity, inhibitor, ATP luminescence |  | > 10
Nc1ncnc2c1ncn2[C@@H]1O[C@H](CSCCNC(=O)NCCCc2ccccc2)[C@@H](O)[C@H]1O | PRMT3 | enzyme activity, inhibitor, fluorescence |  | > 100
O=c1cc(-c2ccc(O)cc2)oc2cc(O)c([C@@H]3O[C@H](CO)[C@@H](O)[C@H](O)[C@H]3O)c(O)c12 | MAOA | enzyme activity, inhibitor |  | 25.8
CCOc1ccc2c(-c3cc(C)nc(Nc4cc(OC)cc(C(F)(F)F)c4)n3)cnn2n1 | Homeodomain-interacting protein kinase 4 (HIPK4, Homo sapiens, UniProt Q8NE63) | enzyme activity, inhibitor |  | > 10
COc1cccc(OC)c1OCCNCC1COc2ccccc2O1 (stereo not shown) | Alpha-1A adrenergic receptor (ADRA1A, Homo sapiens, UniProt P35348) | ligand displacement, radioligand |  | 0.00036
CCN(CC)CCCOc1cc2cc3c(cc2c2nc(OC)c4cc(OC)c(OC)cc4c12)OCO3 | Tyrosyl-DNA phosphodiesterase 1 (TDP1, Homo sapiens, UniProt Q9NUW8) | enzyme activity, inhibitor |  | 5.5 to 13
COc1cc(C(=O)O)ccc1O[C@@H]1O[C@H](CO)[C@@H](O)[C@H](O)[C@H]1O | L-lactate dehydrogenase A chain (LDHA, Homo sapiens, UniProt P00338) | enzyme activity, inhibitor | pH 7.4 | > 500
Nc1ncnc2c1ncn2[C@@H]1O[C@H](CSCCCNC(=O)NCc2ccccc2)[C@@H](O)[C@H]1O | PRMT3 | enzyme activity, inhibitor, fluorescence |  | 70
CC1=C[C@@]2(C[C@H](C)[C@H]3CC=C(C)C(=O)[C@@H]3O2)OC1=O | Tyrosine-protein phosphatase non-receptor type 1 (PTPN1, Homo sapiens, UniProt P18031) | enzyme activity, inhibitor |  | > 500
Clc1ccc2c(c1)N(CCCN1CCN(CCCc3ccccc3)CC1)c1ccccc1S2 | Glutathione reductase, mitochondrial (GSR, Homo sapiens, UniProt P00390) | enzyme activity, inhibitor, absorbance |  | > 100
Cc1ccc(NC(=O)c2ccc(C)c(C(F)(F)F)c2)cc1C#Cc1nn(C2CCC(O)CC2)c2ncnc(N)c12 (stereo not shown) | NTRK1 | enzyme activity, inhibitor, radiometric |  | > 10
OC[C@H]1O[C@@H](n2cnc3c(NCCCc4ccccc4)ncnc32)[C@H](O)[C@@H]1O | PRMT3 | enzyme activity, inhibitor, fluorescence |  | > 100
C#CCOc1ccc(/C=C/C(=O)N2CCC(Cc3ccccc3)CC2)cc1OC | MAOA | enzyme activity, inhibitor, fluorescence |  | 45.2
C[C@@H](N)COc1ccc(-c2cnc3ccc(N[C@H](C)c4cccc(F)c4)nn23)cc1 | NTRK1 | enzyme activity, inhibitor |  | 0.0044
CNC(=O)c1cc2c(Oc3ccc(NC(=O)C4(C(=O)Nc5ccc(F)cc5)CC4)cc3)ccnc2cc1OC | Receptor-interacting serine/threonine-protein kinase 2 (RIPK2, Homo sapiens, UniProt O43353) | enzyme activity, inhibitor, radiometric |  | 0.017
